ChEMBL document CHEMBL1145950, “2-arylureidobenzoic acids: selective noncompetitive antagonists for the homomeric kainate receptor subtype GluR5” (J Med Chem, 2003)

Legend:
[1] = target: T1, Glutamate receptor ionotropic, kainate 1 (Homo sapiens, UniProt P39086); experiment: In vitro inhibitory activity against human ionotropic glutamate receptor ionotropic kainate 1 (GluR-5) expressed in HEK293 cells.; assay type: cell-based
[2] = target: Glutamate receptor 1 (Rattus norvegicus) (UniProt P19490); experiment: In vitro inhibitory activity against Ionotropic glutamate receptor AMPA 1 of HEK293 cells in FLIPR assay
Chain of Glutamate receptor 1 (Rattus norvegicus) (P19490 whole entry, looked up): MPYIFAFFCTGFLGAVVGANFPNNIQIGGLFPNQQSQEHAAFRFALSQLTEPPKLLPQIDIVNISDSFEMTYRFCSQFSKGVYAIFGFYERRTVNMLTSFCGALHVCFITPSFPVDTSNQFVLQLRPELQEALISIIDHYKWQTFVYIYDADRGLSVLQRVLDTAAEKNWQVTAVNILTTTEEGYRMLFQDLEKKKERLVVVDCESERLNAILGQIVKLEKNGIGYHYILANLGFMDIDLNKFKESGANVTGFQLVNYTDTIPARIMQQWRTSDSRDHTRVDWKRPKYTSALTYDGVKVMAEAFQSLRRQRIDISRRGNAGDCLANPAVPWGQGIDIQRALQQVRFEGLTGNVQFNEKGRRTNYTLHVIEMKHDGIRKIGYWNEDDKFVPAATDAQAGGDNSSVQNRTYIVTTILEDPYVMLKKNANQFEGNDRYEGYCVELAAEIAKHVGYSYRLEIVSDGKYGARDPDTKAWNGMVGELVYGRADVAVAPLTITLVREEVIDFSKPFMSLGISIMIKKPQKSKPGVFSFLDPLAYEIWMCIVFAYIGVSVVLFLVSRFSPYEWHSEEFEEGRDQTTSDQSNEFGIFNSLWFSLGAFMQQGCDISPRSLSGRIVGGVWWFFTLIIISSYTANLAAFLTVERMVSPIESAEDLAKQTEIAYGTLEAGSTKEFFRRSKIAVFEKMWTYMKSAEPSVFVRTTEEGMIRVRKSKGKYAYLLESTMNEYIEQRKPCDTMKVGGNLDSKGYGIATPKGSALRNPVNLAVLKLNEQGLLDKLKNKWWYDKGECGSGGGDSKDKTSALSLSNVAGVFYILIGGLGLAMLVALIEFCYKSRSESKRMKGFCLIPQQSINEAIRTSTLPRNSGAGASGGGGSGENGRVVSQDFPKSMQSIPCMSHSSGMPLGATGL

[3] = target: Glutamate receptor ionotropic, kainate 2 (Homo sapiens, UniProt Q13002); experiment: In vitro inhibitory activity against Ionotropic glutamate receptor ionotropic kainate 2 (GluR-6) of HEK293 cells in FLIPR assay; assay type: cell-based
Chain of Glutamate receptor ionotropic, kainate 2 (Q13002 whole entry): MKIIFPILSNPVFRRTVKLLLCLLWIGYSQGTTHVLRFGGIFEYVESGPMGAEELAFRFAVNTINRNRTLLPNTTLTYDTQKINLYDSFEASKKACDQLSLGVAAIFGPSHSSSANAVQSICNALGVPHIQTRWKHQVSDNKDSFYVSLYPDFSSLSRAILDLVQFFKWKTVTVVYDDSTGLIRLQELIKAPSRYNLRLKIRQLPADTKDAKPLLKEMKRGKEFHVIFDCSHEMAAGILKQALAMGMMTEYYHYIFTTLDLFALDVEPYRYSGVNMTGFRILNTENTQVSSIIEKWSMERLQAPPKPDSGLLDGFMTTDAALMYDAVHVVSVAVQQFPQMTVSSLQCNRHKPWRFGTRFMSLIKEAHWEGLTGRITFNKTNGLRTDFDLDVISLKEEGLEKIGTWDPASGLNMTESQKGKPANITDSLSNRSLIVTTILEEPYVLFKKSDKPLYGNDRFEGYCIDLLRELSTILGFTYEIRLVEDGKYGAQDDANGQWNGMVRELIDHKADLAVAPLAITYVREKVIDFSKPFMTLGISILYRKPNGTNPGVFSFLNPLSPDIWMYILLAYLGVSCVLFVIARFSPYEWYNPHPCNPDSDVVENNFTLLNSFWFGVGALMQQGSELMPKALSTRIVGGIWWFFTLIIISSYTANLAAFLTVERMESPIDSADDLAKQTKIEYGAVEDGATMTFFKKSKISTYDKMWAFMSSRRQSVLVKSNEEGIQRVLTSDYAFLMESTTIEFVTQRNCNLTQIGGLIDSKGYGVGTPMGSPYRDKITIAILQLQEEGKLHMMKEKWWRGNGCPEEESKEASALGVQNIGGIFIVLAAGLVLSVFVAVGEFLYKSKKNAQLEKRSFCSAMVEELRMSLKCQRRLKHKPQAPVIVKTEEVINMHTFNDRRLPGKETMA
Summary of the method: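 Human GluR6 stably expressed in HEK293, plated 24 h before assay. Cells loaded with 2 µM Fluo-4-AM for 60 min at room temperature, washed into Na+-free Ringer, pH 7.4. Compound preincubated 1.5 min, then 0.2 µM domoate added (final). Inhibition of the FLIPR Ca2+ fluorescence rise (ex 488, em 510-570 nm) was measured; IC50 from ≥3 experiments.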

[4] = target: Glutamate receptor 2 (Rattus norvegicus) (UniProt P19491); experiment: In vitro inhibitory activity against Ionotropic glutamate receptor AMPA 2 of HEK293 cells in FLIPR assay
[5] = target: Glutamate receptor 4 (Rattus norvegicus) (UniProt P19493); experiment: In vitro inhibitory activity against Ionotropic glutamate receptor AMPA 4 of HEK293 cells in FLIPR assay
Chain of Glutamate receptor 4 (Rattus norvegicus) (P19493 whole entry, looked up): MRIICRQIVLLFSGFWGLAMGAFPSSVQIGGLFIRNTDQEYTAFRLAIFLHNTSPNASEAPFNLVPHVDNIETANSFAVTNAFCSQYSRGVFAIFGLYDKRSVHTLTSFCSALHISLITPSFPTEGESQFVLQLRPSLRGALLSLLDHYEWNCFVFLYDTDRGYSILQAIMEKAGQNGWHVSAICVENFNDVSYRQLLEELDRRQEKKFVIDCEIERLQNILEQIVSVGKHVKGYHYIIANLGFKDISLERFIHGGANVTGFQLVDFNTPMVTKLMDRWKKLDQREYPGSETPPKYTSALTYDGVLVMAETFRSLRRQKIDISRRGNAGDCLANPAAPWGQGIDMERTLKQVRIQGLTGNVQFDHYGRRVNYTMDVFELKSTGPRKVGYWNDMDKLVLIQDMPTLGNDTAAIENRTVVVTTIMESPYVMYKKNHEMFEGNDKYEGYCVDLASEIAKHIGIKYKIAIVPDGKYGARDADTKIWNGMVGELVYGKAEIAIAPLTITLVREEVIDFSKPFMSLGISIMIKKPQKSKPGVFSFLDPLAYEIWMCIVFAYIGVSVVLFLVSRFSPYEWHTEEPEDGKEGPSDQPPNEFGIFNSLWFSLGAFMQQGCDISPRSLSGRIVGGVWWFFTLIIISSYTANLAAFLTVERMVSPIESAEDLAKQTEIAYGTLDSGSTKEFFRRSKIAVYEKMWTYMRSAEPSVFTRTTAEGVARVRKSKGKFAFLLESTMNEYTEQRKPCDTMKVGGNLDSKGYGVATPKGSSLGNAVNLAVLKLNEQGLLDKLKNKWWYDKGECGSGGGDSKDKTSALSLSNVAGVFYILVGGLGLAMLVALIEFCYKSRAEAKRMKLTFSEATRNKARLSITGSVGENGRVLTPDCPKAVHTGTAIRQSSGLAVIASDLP

Mus musculus [6] = experiment: ATPA induced rigidity in mice was determined after 30 minutes of administration; assay type: functional
Summary of the method: (§1)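 Female NMRI mice, 20-25 g. Test substance given intravenously, n = 8 per dose, 5 or 30 min before ATPA (30 mg/kg i.v.; 3 mg/mL in saline, pH 7). Rigidity scored every 5 min over 30 min after ATPA, as percent of rigid mice over time.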

[7] = target: T1, Glutamate receptor ionotropic, kainate 1; experiment: Binding inhibition of compound against Ionotropic glutamate receptor ionotropic kainate 1 (GluR5) using [3H]ATPA as radioligand
Summary of the method: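 GluR5-expressing HEK293 cell membranes (washed in 50 mM Tris-HCl pH 7.1, prepared at 0-4 °C) incubated with 3 nM [3H]ATPA, 46-84 µg protein/assay, 60 min at 2 °C; test compounds at 3-30 µM. Nonspecific binding defined with 0.6 mM Glu; rapid filtration, liquid scintillation counting. At least three separate experiments.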

[8] = target: Glutamate receptor 3 (Rattus norvegicus) (UniProt P19492); experiment: In vitro inhibitory activity against Ionotropic glutamate receptor AMPA 3 of HEK293 cells in FLIPR assay
Chain of Glutamate receptor 3 (Rattus norvegicus) (P19492 whole entry, looked up): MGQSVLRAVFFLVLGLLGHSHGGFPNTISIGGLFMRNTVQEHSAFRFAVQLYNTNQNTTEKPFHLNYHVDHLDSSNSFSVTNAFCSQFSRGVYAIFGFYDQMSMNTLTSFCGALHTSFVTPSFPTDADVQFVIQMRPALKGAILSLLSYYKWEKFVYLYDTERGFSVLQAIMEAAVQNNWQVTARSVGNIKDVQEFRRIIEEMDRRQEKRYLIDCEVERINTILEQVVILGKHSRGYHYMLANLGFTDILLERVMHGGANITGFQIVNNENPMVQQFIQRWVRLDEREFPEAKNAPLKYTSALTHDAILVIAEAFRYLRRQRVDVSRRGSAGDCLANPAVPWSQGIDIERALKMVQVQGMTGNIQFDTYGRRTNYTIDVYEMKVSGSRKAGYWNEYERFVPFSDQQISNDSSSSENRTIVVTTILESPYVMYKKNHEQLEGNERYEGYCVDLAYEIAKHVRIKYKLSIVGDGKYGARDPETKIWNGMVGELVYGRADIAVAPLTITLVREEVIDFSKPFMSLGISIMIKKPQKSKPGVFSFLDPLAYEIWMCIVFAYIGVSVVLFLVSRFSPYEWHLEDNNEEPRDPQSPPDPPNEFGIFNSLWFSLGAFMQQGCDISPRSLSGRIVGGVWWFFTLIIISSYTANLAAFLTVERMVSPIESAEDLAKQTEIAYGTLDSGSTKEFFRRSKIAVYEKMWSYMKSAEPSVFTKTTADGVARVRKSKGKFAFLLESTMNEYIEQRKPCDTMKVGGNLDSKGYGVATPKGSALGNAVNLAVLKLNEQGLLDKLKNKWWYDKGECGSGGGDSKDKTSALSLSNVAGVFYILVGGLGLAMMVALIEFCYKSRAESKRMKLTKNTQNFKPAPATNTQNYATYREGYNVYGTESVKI

Mus musculus [9] = experiment: ATPA induced rigidity in mice was determined after 5 minutes of administration; assay type: functional; summary of the method: as §1

T1 sequence (P39086 whole entry): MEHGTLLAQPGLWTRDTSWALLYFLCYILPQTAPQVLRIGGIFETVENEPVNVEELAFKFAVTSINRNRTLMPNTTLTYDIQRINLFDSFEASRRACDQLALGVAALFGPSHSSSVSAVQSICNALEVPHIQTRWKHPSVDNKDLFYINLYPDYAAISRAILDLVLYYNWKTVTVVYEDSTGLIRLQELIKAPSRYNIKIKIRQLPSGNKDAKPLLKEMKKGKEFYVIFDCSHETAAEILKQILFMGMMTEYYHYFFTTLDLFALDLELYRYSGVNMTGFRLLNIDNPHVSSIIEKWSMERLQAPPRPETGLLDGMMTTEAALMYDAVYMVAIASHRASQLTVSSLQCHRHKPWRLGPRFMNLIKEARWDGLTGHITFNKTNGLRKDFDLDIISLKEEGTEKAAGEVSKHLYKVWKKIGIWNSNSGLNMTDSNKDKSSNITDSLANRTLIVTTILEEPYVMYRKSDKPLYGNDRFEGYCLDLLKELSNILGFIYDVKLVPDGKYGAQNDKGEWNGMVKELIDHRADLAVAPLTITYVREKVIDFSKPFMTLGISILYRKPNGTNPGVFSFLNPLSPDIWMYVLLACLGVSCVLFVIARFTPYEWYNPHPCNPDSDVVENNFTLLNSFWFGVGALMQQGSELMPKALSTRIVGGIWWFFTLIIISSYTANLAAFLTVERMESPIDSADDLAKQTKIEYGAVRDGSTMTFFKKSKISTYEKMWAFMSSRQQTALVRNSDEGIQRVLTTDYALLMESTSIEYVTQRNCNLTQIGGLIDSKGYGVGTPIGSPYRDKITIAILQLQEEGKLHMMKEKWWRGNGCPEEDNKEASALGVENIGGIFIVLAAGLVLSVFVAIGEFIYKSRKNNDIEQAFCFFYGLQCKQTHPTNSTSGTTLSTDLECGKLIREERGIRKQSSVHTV

Compound | IC50 [1] | other results
O=C(Nc1ccccc1)Nc1cc(Cl)ccc1C(=O)O | 10 µM | 
Cc1ccc(NC(=O)Nc2cccc(C(F)(F)F)c2)c(C(=O)O)c1 | > 100 µM | 
O=C(Nc1ccncc1)Nc1cc(Cl)ccc1C(=O)O | 88 µM | 
O=C(Nc1cccc(I)c1)Nc1cc(Cl)ccc1C(=O)O | 2.2 µM | 
O=C(Nc1ccccc1)Nc1ccccc1C(=O)O | > 100 µM | 
O=C(Nc1cccc(Br)c1)Nc1cc(Cl)ccc1C(=O)O | 4.8 µM | IC50 [2]: > 100 µM; IC50 [3]: 28 µM; IC50 [4]: > 100 µM; IC50 [5]: > 100 µM; ED50 (Mus musculus [6]; Mus musculus, 0.5 h): 24 mg/kg; IC50 [7]: > 30 µM; IC50 [8]: > 100 µM; ED50 (Mus musculus [9]; Mus musculus, 5 min): 4 mg/kg
Cc1cccc(NC(=O)Nc2cccc(C(F)(F)F)c2)c1C(=O)O | > 100 µM | 
O=C(Nc1ccccc1Cl)Nc1cc(Cl)ccc1C(=O)O | 4.7 µM | 
O=C(Nc1ccc(I)cc1)Nc1cc(Cl)ccc1C(=O)O | 4.7 µM | 
O=C(Nc1ccc(Cl)cc1)Nc1cc(Cl)ccc1C(=O)O | 3.1 µM | 
O=C(Nc1cc2ccccc2[nH]1)Nc1cc(Cl)ccc1C(=O)O | 1.2 µM | 
O=C(Nc1ccc(C(F)(F)F)cc1)Nc1cc(Cl)ccc1C(=O)O | 4.8 µM | 
O=C(Nc1ccccc1Br)Nc1cc(Cl)ccc1C(=O)O | 4.5 µM | 
O=C(Nc1cc(Cl)ccc1C(=O)O)Nc1ccccc1-c1ccccc1 | > 10 µM | 
O=C(Nc1ccc2cc3ccccc3cc2c1)Nc1cc(Cl)ccc1C(=O)O | > 30 µM | 
O=C(Nc1cc(NC(=O)c2ccccc2)c(C(=O)O)cc1C(=O)O)c1ccccc1 | 1.6 µM | 
O=C(Nc1cccc(C(F)(F)F)c1)Nc1cc(Br)ccc1C(=O)O | 6.1 µM | 
O=C(Nc1ccc2c(c1)OCO2)Nc1cc(Cl)ccc1C(=O)O | 3.6 µM | 
Cc1cccc(C(=O)O)c1NC(=O)Nc1cccc(C(F)(F)F)c1 | > 100 µM | 
O=C(Nc1ccccc1I)Nc1cc(Cl)ccc1C(=O)O | 5 µM | 
O=C(Nc1cccc(C(F)(F)F)c1)Nc1cc(Cl)ccc1C(=O)O | 5 µM | 
O=C(Nc1cc(Cl)ccc1C(=O)O)Nc1cccc2ccccc12 | 9.4 µM | 
O=C(Nc1ccc2ccccc2c1)Nc1cc(Cl)ccc1C(=O)O | 1.2 µM | IC50 [2]: > 100 µM; IC50 [3]: 62 µM; IC50 [5]: > 100 µM; ED50 (Mus musculus [6]): > 30 mg/kg; IC50 [7]: > 30 µM; IC50 [8]: > 100 µM; ED50 (Mus musculus [9]): > 30 mg/kg
COc1cccc(NC(=O)Nc2cc(Cl)ccc2C(=O)O)c1 | 3.7 µM | 
O=C(Nc1cccc(F)c1)Nc1cc(Cl)ccc1C(=O)O | 7.6 µM | 
O=C(Nc1cc(Cl)ccc1C(=O)O)NC1CCCCC1 | > 100 µM | 
COc1ccc(NC(=O)Nc2cc(Cl)ccc2C(=O)O)cc1 | 10 µM | 
O=C(Nc1ccc(Br)cc1)Nc1cc(Cl)ccc1C(=O)O | 2.2 µM | 
O=C(Nc1cccc(C(F)(F)F)c1)Nc1cc(F)ccc1C(=O)O | 10 µM | 
O=C(Nc1cc(Cl)ccc1C(=O)O)Nc1ccccc1C(F)(F)F | 4.5 µM | 
